Screening results (PubChem BioAssay)
NTR1 ag: NTR1 (human) agonism | AID 493036 | NTR1-U2OS beta-arrestin-GFP spot imaging, agonist mode | P30989 | activation, % at 20 µM | 0.17% of 330,000 active;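 active means activation at or above 40% of the spot to cytoplasm intensity ratio, with at least 20 cells analyzed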
MC4R ag barr: activates human MC4R beta-arrestin recruitment; U2OS MC4R beta-arrestin complementation, luminescence; percent of melanotan II response, DMSO zero; 0.98% of 360,000 active; activation, % at 8.9 µM;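 active means activation above a per-plate cutoff, the mean activation of sample wells on that plate plus 3 SD, cut at about 8% in these data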
Target sequence (P32245 whole entry, looked up): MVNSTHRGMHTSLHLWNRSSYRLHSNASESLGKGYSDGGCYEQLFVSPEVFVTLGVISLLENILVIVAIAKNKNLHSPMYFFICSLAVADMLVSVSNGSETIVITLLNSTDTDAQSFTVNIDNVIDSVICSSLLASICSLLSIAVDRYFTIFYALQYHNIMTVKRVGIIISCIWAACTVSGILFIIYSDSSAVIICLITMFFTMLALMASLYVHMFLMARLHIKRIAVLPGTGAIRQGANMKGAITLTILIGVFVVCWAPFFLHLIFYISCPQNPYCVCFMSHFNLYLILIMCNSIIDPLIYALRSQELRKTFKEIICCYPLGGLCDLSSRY
TbMetRS inhib: Trypanosoma brucei MetRS inhibition; 0.4% of 360,000 active; purified T. brucei MetRS, ATP depletion, Kinase-Glo luminescence; inhibition, % at 11.9 µM;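 active means inhibition above a per-plate cutoff of the control wells' mean inhibition plus 3 SD, cut at about 5.5% in these data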
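Material: T. brucei methionyl-tRNA synthetase, purified; reagent: substrates ATP, L-methionine and bulk Escherichia coli tRNA; dosing: 11.9 µM single point; timing: 15 min plus 2 h at 25 °C; detection: luminescence of leftover ATP; evaluation: % inhibition; control set: DMSO-only wells as low control; replicates: singlicate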
aDG glyco up: alpha-DG glycosylation activation; Pro5-aDG cells, alpha-DG glycosylation AlphaScreen (IIH6); 0% Pro5, 100% B10-LARGE cell signal; activation, % at 10 µM; 0.22% of 360,000 active; AID 624168;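 active means activation of at least 8% versus controls, or a plate z-score of at least 8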;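 further: Pro5 are CHO cells carrying HIG-tagged alpha-DG that lacks glycosylation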
MC4R antag cAMP: antagonists of human melanocortin 4 receptor (MC4R) | MC4R-expressing cells, MTII-stimulated cAMP, LANCE TR-FRET | inhibition, % at 6.5 µM | 0.48% of 360,000 active | AID 540295;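 active means inhibition above its plate's cutoff, the mean of tested wells on that plate plus 3 SD, cut at about 29% in these data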
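Assay system: U2OS cells stably expressing human melanocortin 4 receptor (MC4R) / Dosing: 6.5 µM / Timing: compound 30 min, challenge 1 h, detection 1 h / Measured by: Eu-cAMP/anti-cAMP TR-FRET, emission 671 nm / Replicates: singlicate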
H9c2 TAG inh: triacylglycerol accumulation inhibition. H9c2 cells, Nile Red lipid (TAG) fluorescence; cells loaded with 200 µM oleic acid. inhibition, % at 12.5 µM. 0.66% of 230,000 active. AID 651582;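 active means pattern-corrected inhibition of lipid staining of at least 50% with the nuclear-stain viability signal not falling by more than 50%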
A number is an active result; . = inactive; / = no result given. The list is not random: actives were taken first. Their share in the collection is about 2.4%.

SMILES	NTR1 ag	MC4R ag barr	TbMetRS inhib	aDG glyco up	MC4R antag cAMP	H9c2 TAG inh
CCN1C(=O)C(CC(=O)Nc2ccc(OC)cc2)N(Cc2cccnc2)C1=S (centres undefined)	.	.	.	.	.	/
CCOc1ccc(NC(=O)NCCCCc2ccccc2)cc1	.	9.0	.	.	.	/
CC1CCc2nc(NC(=O)CN3CCN(Cc4ccc5c(c4)OCO5)CC3)sc2C1 (centres undefined)	.	9.3	.	.	.	/
O=C(Nc1cnn(Cc2ccc(F)cc2)c1)c1cc(-c2ccco2)on1	.	.	.	.	.	.
COc1ccc(NC(=O)COC(=O)c2cc3c(s2)CCC3)cc1	.	.	.	9.7	.	.
COc1ccc(N2CCN(c3ncnc4c3[nH]c3ccccc34)CC2)cc1	.	.	.	6.2	.	.
c1ccc(CSc2nnc(NC3=NCCCCC3)s2)cc1	.	.	.	.	.	.
O=C(NCCNc1ccc(Cl)cc1[N+](=O)[O-])c1ccccc1F	.	.	.	.	.	.
O=C(Nc1cccc(S(=O)(=O)N2CCCCC2)c1)c1ccc([N+](=O)[O-])o1	.	.	.	.	.	74
[O-][n+]1cc(Cl)cc(Cl)c1	/	.	.	.	.	.
O=C1C(=O)c2c(C(=O)c3ccccc3)coc2-c2ccccc21	.	8.7	.	.	.	/
C[C@H]1COc2cc(N(C)CCO)ccc2S(=O)(=O)N1	/	/	.	.	/	/
CCCCOc1ncnc2c1[nH]c1ccc(F)cc12	.	.	.	6.5	.	/
O=C1/C(=N\S(=O)(=O)c2cccs2)C([n+]2ccccc2)=C([O-])c2ccccc21	.	.	.	.	.	75.9
CSCCC(c1nc2ccccc2[nH]1)n1c(-c2cc(C(F)(F)F)cc(C(F)(F)F)c2)nc2ccccc21 (centres undefined)	/	/	.	.	/	/
FC(F)(F)c1cc(CCN2CCNC[C@@H]2CC2CCCCC2)cc(C(F)(F)F)c1	.	8.7	.	.	.	137.5
CCOC(=O)N1CCN(c2ncnc3c2[nH]c2ccc(F)cc23)CC1	.	.	.	5.9	.	.
CC1(C(=O)NCCC#N)CCN1C(=O)C1(c2ccccc2)CCCC1 (centres undefined)	/	.	.	.	.	.
Cc1cccc(C)c1NC(=O)C1C(c2ccc3c(c2)OCO3)=Nc2ccccc2N1C(=O)c1cccc2ccccc12 (centres undefined)	/	/	.	.	/	/
CCCCCCCNC(=O)C1(CC2CC(c3ccc(Cl)cc3)=NO2)CCN(C(=O)Cc2ccc(F)cc2)CC1 (centres undefined)	.	.	.	.	.	.
Cc1ccccc1Oc1cc(-n2ncc(Cl)c(Cl)c2=O)ncn1	/	.	.	.	50.5	/
COc1cccc(C(=O)Nc2ccc3nc(N4CCN(c5ncccn5)CC4)cc(C)c3c2)c1OC	46.7	/	/	/	/	/
CN(C)c1ccc(NC(=O)CSc2nc(C3CC3)nc3ccccc23)cc1	.	.	.	.	.	/
CC(C)CN(Cc1cc(=O)oc2cc(-c3ccccc3)c(O)cc12)CC(C)C	.	11	.	.	.	.
CC1(C(=O)Nc2ccc3c(c2)OCCO3)CSCC(=O)N1CCc1ccccc1F (centres undefined)	/	/	.	.	/	/
SMILES	NTR1 ag	MC4R ag barr	TbMetRS inhib	aDG glyco up	MC4R antag cAMP	H9c2 TAG inh
COc1ccc(NC(=O)C2(C)CCN2CC2CCCCC2)cc1OC (centres undefined)	/	.	.	.	.	.
COc1ccccc1C(=O)Nc1nnc([C@H]2C[C@H](O)[C@@H](CO)O2)s1	/	.	.	.	.	.
O=C(NCCCN1CCOCC1)c1ccc(/C=C2\Oc3ccccc3N(Cc3ccccc3F)C2=O)cc1	.	8.9	.	.	.	/
CCc1ccc(NC(=O)CCc2nc3cccnc3n2Cc2ccc(OC)cc2)cc1	.	8.5	.	.	.	.
O=C(NCc1cccnc1)/C(=C/c1ccc(-c2cccc(Cl)c2)o1)S(=O)(=O)c1ccccc1	42	.	.	.	.	.
CCOC(=O)Cn1c(=N)n(CCOc2ccc3ccccc3c2)c2ccccc21	.	9.6	.	.	.	.
Cc1c2cnn(CC(=O)Nc3c(F)c(F)cc(F)c3F)c(=O)c2c(C)n1Cc1ccccc1F	.	25	.	.	.	.
CC1=C(C(=O)N(C)C)CC(CC(=O)NCC2CCCCC2)C(=O)N1Cc1ccc(F)cc1 (centres undefined)	/	/	.	.	/	/
CC(CCc1ccccc1)NC(=O)CN1CCOc2ccccc21 (centres undefined)	.	.	.	.	.	.
Cc1ccc(Cn2ccsc2=NC(=O)CCl)cc1	.	15	.	.	.	.
Nc1c(S(=O)(=O)c2ccccc2)c2nc3ccccc3nc2n1Cc1ccco1	.	.	.	18.9	.	/
COc1cc(CNc2ncnc3c2ncn3[C@H]2CN(CCN3CCOCC3)C[C@@H](CO)O2)cc(OC)c1OC	/	.	.	.	.	.
O=C(Nc1ccc(Cl)cc1Cl)c1cccc(N2C(=O)C=CC2=O)c1	.	.	.	.	57	.
Cc1ccc(C(=O)NCCN2CCC(n3c(=O)[nH]c4ccccc43)CC2)cc1	/	/	.	.	/	/
CCCCCCCCN1C(=O)[C@H](CC(=O)NCc2ccc(C)o2)C[C@@]2(C(=O)OCC)CCC=C12	/	/	.	.	/	/
CC(C)c1nc(SCC(=O)N2CCCCC2)c2c(=O)n(C)c(=O)n(C)c2n1	/	.	.	.	.	.
CCOc1cc(C)c(S(=O)(=O)Nc2ccc(F)cc2)cc1C	.	16	.	.	.	/
CCCCNC(=O)c1ccc(/C=C2\Oc3ccccc3N(C)C2=O)cc1	.	9.2	.	.	.	.
CO/N=C/C(=N\Nc1ccc(C)cc1)C(=O)c1ccc(OC)cc1	.	.	.	.	.	60.3
CCOC(=O)N1CCN(c2ncnc3c2[nH]c2ccc(OC)cc23)CC1	.	.	.	.	.	.
CC[C@@H](C)[C@H](NC(=O)OC(C)(C)C)c1nnc(S(=O)(=O)Cc2cc(C)ccc2C)o1	.	.	.	.	.	.
O=Nc1ccc(O)c2ncccc12	.	.	.	.	.	67
CC(Oc1ccc(Cl)cc1Cl)c1nc(-c2ccc(NC(=O)c3cccnc3)cc2)no1 (centres undefined)	.	.	.	14	.	.
O=C(NC(Cc1c[nH]c2ccccc12)C(=O)N1CCOCC1)c1cccs1 (centres undefined)	.	.	.	.	.	.
